# Laboratory results as given in ChEMBL document CHEMBL1133458, “Synthesis and pharmacological evaluation of thiopyran analogues of the dopamine D3 receptor-selective agonist (4aR,10bR)-(+)-trans-3,4,4a,10b-tetrahydro-4-n-propyl-2H,5H [1]b enzopyrano[4,3-b]-1,4-oxazin-9-ol (PD 128907)” (J Med Chem, 2000).
# How the values were obtained:
# D(2) dopamine receptor [1] = target: T1, D(2) dopamine receptor (Homo sapiens, UniProt P14416); test: Tested for antagonist binding affinity by measuring displacement of [3H]spiperone from Human Dopamine receptor D2L expressed in CHO K-1 cells; assay type: cell-based
# T1 sequence (P14416 whole entry): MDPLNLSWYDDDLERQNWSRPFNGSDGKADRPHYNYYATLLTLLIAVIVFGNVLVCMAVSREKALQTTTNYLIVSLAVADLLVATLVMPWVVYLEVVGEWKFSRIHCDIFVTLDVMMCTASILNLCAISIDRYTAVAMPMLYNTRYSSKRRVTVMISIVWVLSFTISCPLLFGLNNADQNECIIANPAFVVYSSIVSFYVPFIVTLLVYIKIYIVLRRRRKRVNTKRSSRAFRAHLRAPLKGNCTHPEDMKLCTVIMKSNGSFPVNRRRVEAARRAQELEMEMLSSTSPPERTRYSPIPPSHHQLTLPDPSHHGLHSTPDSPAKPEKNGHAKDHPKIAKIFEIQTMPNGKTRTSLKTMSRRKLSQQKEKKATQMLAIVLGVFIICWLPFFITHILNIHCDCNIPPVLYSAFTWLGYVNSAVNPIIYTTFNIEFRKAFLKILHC
# How it was run: (§1)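 Displacement of antagonist radioligand [3H]spiperone from D2L or D4.2 receptors; Ki values are means of three separate experiments varying by no more than 25%.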
# D(3) dopamine receptor [2] = target: D(3) dopamine receptor (Homo sapiens, UniProt P35462); test: Tested for antagonist binding affinity by measuring displacement of [3H]spiperone from Human Dopamine receptor D3 expressed in CHO K-1 cells; assay type: cell-based
# Sequence of D(3) dopamine receptor (Homo sapiens, UniProt P35462) (P35462 whole entry): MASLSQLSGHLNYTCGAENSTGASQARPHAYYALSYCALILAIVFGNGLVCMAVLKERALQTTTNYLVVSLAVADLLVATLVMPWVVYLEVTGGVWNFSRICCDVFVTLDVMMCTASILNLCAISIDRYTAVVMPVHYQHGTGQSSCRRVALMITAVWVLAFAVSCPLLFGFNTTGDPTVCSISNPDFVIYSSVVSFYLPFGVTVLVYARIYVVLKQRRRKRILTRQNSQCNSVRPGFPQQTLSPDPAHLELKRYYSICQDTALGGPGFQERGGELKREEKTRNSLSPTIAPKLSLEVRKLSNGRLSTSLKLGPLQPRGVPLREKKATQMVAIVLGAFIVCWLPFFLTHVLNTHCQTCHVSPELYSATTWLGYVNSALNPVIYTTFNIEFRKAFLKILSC
# D(4) dopamine receptor [3] = target: T2, D(4) dopamine receptor (Homo sapiens, UniProt P21917); test: Tested for antagonist binding affinity by measuring displacement of [3H]spiperone from Human Dopamine receptor D4 expressed in CHO K-1 cells; assay type: cell-based; how it was run: as §1
# T2 sequence (P21917 whole entry): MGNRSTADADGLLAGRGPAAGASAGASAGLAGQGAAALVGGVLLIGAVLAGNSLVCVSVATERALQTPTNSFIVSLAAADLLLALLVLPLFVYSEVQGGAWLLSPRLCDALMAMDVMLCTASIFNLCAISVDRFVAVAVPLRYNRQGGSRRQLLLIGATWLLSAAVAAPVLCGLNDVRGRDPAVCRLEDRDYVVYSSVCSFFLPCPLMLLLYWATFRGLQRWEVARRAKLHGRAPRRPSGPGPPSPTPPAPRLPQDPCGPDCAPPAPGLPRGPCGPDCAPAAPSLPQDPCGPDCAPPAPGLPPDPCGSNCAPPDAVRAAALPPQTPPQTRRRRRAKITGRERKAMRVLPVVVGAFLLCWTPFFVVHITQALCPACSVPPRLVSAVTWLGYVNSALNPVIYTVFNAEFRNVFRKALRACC
# D(2) dopamine receptor [4] = target: T1, D(2) dopamine receptor; test: Tested for agonist binding affinity by measuring displacement of [3H]NPA from Human Dopamine receptor D2L expressed in CHO K-1 cells; assay type: cell-based
# How it was run: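 Agonist-state D2L affinity measured by displacement of [3H]NPA (N-propylnorapomorphine); Ki values are means of three separate experiments varying by no more than 25%.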
# [5] = target: Serotonin 2 (5-HT2) receptor (Rattus norvegicus, UniProt P30994+P08909+P14842); test: Tested for binding affinity by measuring displacement of [3H]ketanserin from rat serotonin 5-hydroxytryptamine 2 receptor in rat cortex
# How it was run: (§2)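 Rat brain binding: hippocampal 5HT1A with [3H]8-OH-DPAT, cortical 5HT2 with [3H]ketanserin as radioligand; values means of three separate experiments, varying no more than 25%.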
# [6] = target: T3, 5-hydroxytryptamine receptor 1A (Rattus norvegicus, UniProt P19327); test: Tested for binding affinity by measuring displacement of [3H]8-OH-DPAT from rat serotonin 5-hydroxytryptamine 1A receptor in rat hippocampus; assay type: tissue-based; how it was run: as §2
# T3 sequence (P19327 whole entry): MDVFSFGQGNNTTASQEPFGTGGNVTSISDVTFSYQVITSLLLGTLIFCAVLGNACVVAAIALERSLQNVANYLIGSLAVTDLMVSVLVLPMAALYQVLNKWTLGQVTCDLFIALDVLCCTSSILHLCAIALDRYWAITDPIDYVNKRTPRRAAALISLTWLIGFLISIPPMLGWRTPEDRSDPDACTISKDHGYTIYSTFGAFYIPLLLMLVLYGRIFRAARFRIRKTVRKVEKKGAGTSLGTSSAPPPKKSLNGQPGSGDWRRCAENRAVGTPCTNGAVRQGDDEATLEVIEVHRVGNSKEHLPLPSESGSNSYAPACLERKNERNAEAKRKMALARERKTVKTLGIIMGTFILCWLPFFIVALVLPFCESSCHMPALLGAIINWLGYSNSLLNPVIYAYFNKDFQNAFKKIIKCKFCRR
# Rattus norvegicus [7] = species: Rattus norvegicus; test: Flat body posture after 30 min in 4 reserpinized rats; assay type: functional
# How it was run: (§3)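 Male Wistar rats (180-200 g) given reserpine 10 mg/kg sc 18-24 h before; test drug in ethanol/saline, 1 mL/kg sc in neck after acclimation in single boxes; number of rats showing the behaviour during first 30 min after injection recorded; saline n=8.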
# Rattus norvegicus [8] = species: Rattus norvegicus; test: Sniffing after 30 min in 4 reserpinized rats; assay type: functional; how it was run: as §3
# [9] = target: T3, 5-hydroxytryptamine receptor 1A; test: Tested for binding affinity by measuring displacement of [3H]8-OH-DPAT from rat serotonin 5-hydroxytryptamine 1A receptor in rat hippocampus; NA means Not Active; assay type: tissue-based
# How it was run: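 Rat hippocampal 5HT1A receptors labelled with [3H]8-OH-DPAT; values are means of three separate experiments varying by no more than 25%.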
# Rattus norvegicus [10] = species: Rattus norvegicus; test: Lower lip retraction after 30 min in 4 reserpinized rats; assay type: functional; how it was run: as §3
# D(3) dopamine receptor [11] = target: T4, D(3) dopamine receptor (Rattus norvegicus, UniProt P19020); test: Agonist activity by measuring the [3H]thymidine uptake against Dopamine receptor D3 from rat; assay type: functional
# T4 sequence (P19020 whole entry): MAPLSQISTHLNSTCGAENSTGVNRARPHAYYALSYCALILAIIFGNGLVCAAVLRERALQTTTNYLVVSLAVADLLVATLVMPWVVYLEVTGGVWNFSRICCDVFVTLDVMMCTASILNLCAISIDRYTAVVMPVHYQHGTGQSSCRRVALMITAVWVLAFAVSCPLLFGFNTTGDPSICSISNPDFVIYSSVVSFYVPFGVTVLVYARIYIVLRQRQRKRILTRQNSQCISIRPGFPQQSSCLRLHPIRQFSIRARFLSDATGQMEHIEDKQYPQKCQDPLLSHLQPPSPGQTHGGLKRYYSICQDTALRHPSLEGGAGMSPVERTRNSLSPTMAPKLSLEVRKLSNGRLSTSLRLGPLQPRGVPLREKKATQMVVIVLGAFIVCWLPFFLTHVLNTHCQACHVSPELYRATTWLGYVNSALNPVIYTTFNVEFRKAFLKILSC
# Rattus norvegicus [12] = species: Rattus norvegicus; test: Yawning after 30 min in reserpinized rats; assay type: functional
# How it was run: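 Male Wistar rats (180-200 g) reserpinized with 10 mg/kg sc reserpine 18-24 h prior; drug dissolved in a few drops warmed 96% ethanol then saline, 1 mL/kg sc; yawns counted per rat over first 30 min post-injection, mean ± SEM.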
# [13] = target: D(3) dopamine receptor (Rattus norvegicus) (UniProt P19020); test: (§4) Intrinsic activity (IA) by the mitogenesis assay; assay type: functional
# Sequence of D(3) dopamine receptor (Rattus norvegicus) (P19020 whole entry): as above
# [14] = target: D(3) dopamine receptor (Rattus norvegicus) (UniProt P19020); test: Antagonist activity by measuring the inhibition of quinpirole stimulated [3H]- thymidine uptake against Dopamine receptor D3; the compound is active; assay type: functional; details: filed as antagonist
# D(2) dopamine receptor [15] = target: D(2) dopamine receptor (Rattus norvegicus, UniProt P61169); test: Agonist activity by measuring the [3H]thymidine uptake against Dopamine receptor D2L from rat; assay type: functional
# Sequence of D(2) dopamine receptor (Rattus norvegicus, UniProt P61169) (P61169 whole entry): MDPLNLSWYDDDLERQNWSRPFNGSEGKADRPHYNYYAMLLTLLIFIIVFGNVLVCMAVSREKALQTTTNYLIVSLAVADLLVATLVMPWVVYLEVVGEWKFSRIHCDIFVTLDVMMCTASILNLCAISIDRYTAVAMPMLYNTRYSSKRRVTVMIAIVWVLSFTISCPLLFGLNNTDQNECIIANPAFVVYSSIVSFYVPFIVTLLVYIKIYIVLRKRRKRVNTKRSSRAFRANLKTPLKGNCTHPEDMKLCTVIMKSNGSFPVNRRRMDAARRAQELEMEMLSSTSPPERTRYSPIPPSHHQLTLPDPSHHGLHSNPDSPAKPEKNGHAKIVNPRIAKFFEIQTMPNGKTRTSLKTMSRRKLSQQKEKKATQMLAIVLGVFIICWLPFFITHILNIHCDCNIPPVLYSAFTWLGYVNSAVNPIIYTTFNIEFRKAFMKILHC
# [16] = target: D(3) dopamine receptor (Rattus norvegicus) (UniProt P19020); test: as §4
# D(4) dopamine receptor [17] = target: T2, D(4) dopamine receptor; test: Tested for antagonist binding affinity by measuring displacement of [3H]-spiperone from Human Dopamine receptor D4 expressed in CHO K-1 cells; assay type: cell-based
# How it was run: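 Antagonist-radioligand binding: displacement of [3H]spiperone from D4.2 dopamine receptors; Ki values means of three separate experiments, varying no more than 25%.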
# D(3) dopamine receptor [18] = target: T4, D(3) dopamine receptor; test: Agonist activity by measuring the [3H]-thymidine uptake against Dopamine receptor D3 from rat; assay type: functional
# D(2) dopamine receptor [19] = target: T1, D(2) dopamine receptor; test: Human Dopamine receptor D2L affinities to determine agonist activity, using [3H]N-0437 as radioligand; assay type: functional
SMILES,Ki (D(2) dopamine receptor [1]) [nM],Ki (D(3) dopamine receptor [2]) [nM],Ki (D(4) dopamine receptor [3]) [nM],Ki (D(2) dopamine receptor [4]) [nM],Ki [6] [nM],EC50 (D(2) dopamine receptor [15]) [nM],other results
CCCN1CCO[C@@H]2c3cc(O)ccc3OC[C@@H]21 (relative stereo),> 10000,> 10000,–,–,–,–,–
CCCN1CCOC2c3cc(O)ccc3SCC21 (trans isomer),533,1.56,44.4,–,–,–,–
CCCN1CCO[C@H]2c3cc(O)ccc3OC[C@@H]21,> 10000,> 10000,–,–,–,–,–
CCCN1CCO[C@@H]2c3cc(O)ccc3OC[C@H]21 (relative stereo),> 10000,78,–,–,–,–,–
CCCN1CCO[C@H]2c3cc(O)ccc3SC[C@@H]21,–,3000,> 3300,854,> 1000,–,Ki [5]: > 5000 nM
CCCN1CCO[C@@H]2c3cc(O)ccc3SC[C@@H]21 (relative stereo),–,3.58,193,74,–,122,FB (Rattus norvegicus [7]): 0; Sni (Rattus norvegicus [8]): 0; Ki [9]: Not Active; LL (Rattus norvegicus [10]): 0; EC50 (D(3) dopamine receptor [11]): 36 nM; Ya (Rattus norvegicus [12]): 11; Intrinsic activity [13]: 57%; Activity [14]: Antagonist
CCCN1CCO[C@@H]2c3cc(O)ccc3SC[C@H]21,–,2.87,17.6,1.14,30,0.013,FB (Rattus norvegicus [7]): 4; Sni (Rattus norvegicus [8]): 4; LL (Rattus norvegicus [10]): 3; EC50 (D(3) dopamine receptor [11]): 0.007 nM; Ya (Rattus norvegicus [12]): 0; Intrinsic activity [13]: 45%; Ki [5]: > 5000 nM
CCCN1CCO[C@@H]2c3cc(O)ccc3OC[C@H]21 [listing 1 of 2 here],–,–,–,–,–,–,Intrinsic activity [16]: 54%; Activity [14]: Antagonist
CCCN1CCOC2c3cc(O)ccc3[S+]([O-])CC21 (stereo unspecified),–,29,–,197,–,–,Ki [9]: Not Active; IC50 (D(4) dopamine receptor [17]): > 10000 nM
CCCN1CCO[C@@H]2c3cc(O)ccc3OC[C@H]21 [listing 2 of 2 here],1180,1.4,169,–,1670,5.7,EC50 (D(3) dopamine receptor [18]): 0.36 nM; Ki (D(2) dopamine receptor [19]): 42 nM
